Test results published in article PMC10720030 (ACS Omega, 2023).
Values joined by “and” are separate entries in the source; they are usually repeats but may differ in a detail not shown here. Identical values can stand only once. Like-named read-outs stand apart in the source and are kept apart here.

Tests used:
[1] = test system: breast MCF-7 cancer cells; test: Cytotoxicity using the MTT assay, MCF-7; format: cell-based; conditions: for inhibition at 100 µM: read-out: % of cell inhibition ± SD at [100 μM], MCF7
Method in brief: (§1)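 MTT viability; cells grown with 10% FBS and 1% penicillin–streptomycin, exposed next day to five concentrations (0.01, 0.1, 1, 10, 100) for 48 h. MTT dye added for 3 h, then viability calculated against untreated control. IC50 taken from dose–response curve; mean ± SD of three independent triplicates (n = 3).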

liver HepG2 cancer cells = test: Cytotoxicity using the MTT assay, HepG2; format: cell-based; conditions: for inhibition at 100 µM: read-out: % of cell inhibition ± SD at [100 μM], HepG2
Method in brief: as §1

PIM-1 kinase = PIM-1 kinase (Homo sapiens, UniProt P11309); test: PIM-1 kinase inhibitory assay; format: biochemical; conditions: for % of kinase inhibition, PIM-1 kinase: concentration not given
MCF-7 cells [2] = test: DNA content-flow cytometry cell cycle analysis; format: cell-based; conditions: MCF-7, treated at IC50, 48 h; control 29.12%
MCF-7 cells [3] = test: Autophagy evaluation using acridine orange flow cytometry; format: cell-based; conditions: MCF-7, 48 h, control 32.8 × 10^3
MCF-10A normal cells = test: Cytotoxicity using the MTT assay, MCF-10A; format: cell-based; conditions: Homo sapiens, read-out: IC50 ± SD, MCF-10A
Method in brief: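 Normal breast cells run in MTT viability assay. IC50 derived from dose–response curve; values are mean ± SD of three independent triplicate experiments (n = 3).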

MCF-7 cells [4] = test: Wound-healing assay; format: cell-based
[5] = test system: Solid Ehrlich carcinoma (SEC); test: In vivo antitumor activity in SEC-bearing mice; parameters: species or system Swiss albino mice; conditions: 5 mg/kg I.P.; for tumor weight: n = 6, SEC control 198.5 ± 10.6; for tumor volume: n = 6, SEC control 274.8 ± 16.6
MCF-7 cells [6] = test: Annexin V/PI staining flow cytometry; format: cell-based; conditions: MCF-7, treated at IC50, 48 h
MCF-7 = conditions: read-out: IC50 against MCF-7; cited from earlier work
[7] = Homo sapiens, HepG2, 48 h, read-out: IC50 ± SD, HepG2, HepG2, MTT, 48 h, n = 3
[8] = read-out: IC50 ± SD, HepG2, HepG2, MTT, 48 h, n = 3
[9] = Homo sapiens, MCF7, 48 h, read-out: IC50 ± SD, MCF7, MCF7, MTT, 48 h, n = 3

Sequence of PIM-1 kinase (P11309 whole entry): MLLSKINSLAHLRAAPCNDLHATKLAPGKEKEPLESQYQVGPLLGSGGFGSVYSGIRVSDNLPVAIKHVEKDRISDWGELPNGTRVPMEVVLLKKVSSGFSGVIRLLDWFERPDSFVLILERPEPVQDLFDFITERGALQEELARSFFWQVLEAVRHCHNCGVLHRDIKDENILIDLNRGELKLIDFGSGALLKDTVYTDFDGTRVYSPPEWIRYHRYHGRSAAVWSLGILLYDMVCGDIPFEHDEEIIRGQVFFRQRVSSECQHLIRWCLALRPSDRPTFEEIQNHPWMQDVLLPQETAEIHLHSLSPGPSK

With `C=CCSc1nnc(COc2nc(C)cc(C)c2C#N)o1` [Compound 5, 2-((5-(Allylthio)-1,3,4-oxadiazol-2-yl)methoxy)-4,6-dimethylnicotinonitrile] as the molecule, how does the inhibition at 100 µM ([1]; Homo sapiens, MCF7, 48 h) read?
The inhibition at 100 µM was 47 ± 1.4%.

What about the inhibition at 100 µM (liver HepG2 cancer cells; Homo sapiens, HepG2, 48 h) of the same molecule?
Its inhibition at 100 µM is 69 ± 2.1%.

With `CC(=O)OC[C@H]1O[C@H](Sc2nnc(COc3nc(C)cc(C)c3C#N)o2)[C@H](OC(C)=O)[C@@H](OC(C)=O)[C@H]1OC(C)=O` [Compound 8, 2-((5-(2,3,4,6-Tetra-O-acetyl-α-D-galactopyranosylsulfanyl)-1,3,4-oxadiazol-2-yl)methoxy)-4,6-dimethylpyridine-3-carbonitrile] as the molecule, how does the inhibition at 100 µM ([1]; Homo sapiens, MCF7, 48 h) read?
The inhibition at 100 µM was 59.8 ± 1.7%.

What about the inhibition at 100 µM (liver HepG2 cancer cells; Homo sapiens, HepG2, 48 h) of the same molecule?
The inhibition at 100 µM was 57.8 ± 1.6%.

With `Cc1cc(C)c(C#N)c(OCC(=O)N2CCCCC2)n1` [Compound 13, 4,6-Dimethyl-2-(2-oxo-2-(piperidin-1-yl)ethoxy)nicotinonitrile] as the molecule, how does the inhibition at 100 µM ([1]; Homo sapiens, MCF7, 48 h) read?
Its inhibition at 100 µM is 64.6 ± 1.8%.

And the IC50 (PIM-1 kinase)?
Its IC50 is 19.8 ± 1.1 nM.

What about the “% of kinase inhibition, PIM-1 kinase” value (PIM-1 kinase) of the same molecule?
The value was 94.9 ± 2.9%.

And the inhibition at 100 µM (liver HepG2 cancer cells; Homo sapiens, HepG2, 48 h)?
Its inhibition at 100 µM is 56.4 ± 1.4%.

With `Cc1cc(C)c(C#N)c(OCC(=O)NCc2ccccc2)n1` [Compound 14, N-Benzyl-2-((3-cyano-4,6-dimethylpyridin-2-yl)oxy)acetamide] as the molecule, how does the inhibition at 100 µM ([1]; Homo sapiens, MCF7, 48 h) read?
The inhibition at 100 µM was 48.8 ± 1.2%.

What about the inhibition at 100 µM (liver HepG2 cancer cells; Homo sapiens, HepG2, 48 h) of the same molecule?
Its inhibition at 100 µM is 35.5 ± 1.1%.

Which inhibition at 100 µM ([1]; Homo sapiens, MCF7, 48 h) does the source give for `Cc1cc(C)c(C#N)c(OCc2nnc(SCc3ccccc3)o2)n1` [Compound 4, 2-((5-(Benzylthio)-1,3,4-oxadiazol-2-yl)methoxy)-4,6-dimethylnicotinonitrile] here?
The inhibition at 100 µM was 72.1 ± 2.9%.

What about the inhibition at 100 µM (liver HepG2 cancer cells; Homo sapiens, HepG2, 48 h) of the same molecule?
Its inhibition at 100 µM is 75.8 ± 2.3%.

Which results are given for `CCCCCSc1nnc(COc2nc(C)cc(C)c2C#N)o1` [Compound 6, 4,6-Dimethyl-2-((5-(pentylthio)-1,3,4-oxadiazol-2-yl)methoxy)nicotinonitrile]?
inhibition at 100 µM ([1]; Homo sapiens, MCF7, 48 h): 78.2 ± 2.2%; IC50 (PIM-1 kinase): 19.4 ± 0.7 nM; % of kinase inhibition, PIM-1 kinase (PIM-1 kinase): 94.3 ± 1.3%; inhibition at 100 µM (liver HepG2 cancer cells; Homo sapiens, HepG2, 48 h): 79.2 ± 2.2%; IC50 (liver HepG2 cancer cells; [7]): 5270 nM; IC50 (liver HepG2 cancer cells; [8]): 6640 ± 280 nM

With `CCOC(=O)CSc1nnc(COc2nc(C)cc(C)c2C#N)o1` [Compound 3, Ethyl 2-((5-(((3-Cyano-4,6-dimethylpyridin-2-yl)oxy)methyl)-1,3,4-oxadiazol-2-yl)thio)acetate] as the molecule, how does the inhibition at 100 µM ([1]; Homo sapiens, MCF7, 48 h) read?
The inhibition at 100 µM was 55.1 ± 2.1%.

What about the inhibition at 100 µM (liver HepG2 cancer cells; Homo sapiens, HepG2, 48 h) of the same molecule?
The inhibition at 100 µM was 57.8 ± 1.9%.

What does the source list for `Cc1cc(C)c(C#N)c(OCC(=O)N2CCOCC2)n1` [Compound 12, 4,6-Dimethyl-2-(2-morpholino-2-oxoethoxy)nicotinonitrile]?
inhibition at 100 µM ([1]; Homo sapiens, MCF7, 48 h): 84.2 ± 2.6%; IC50 [1, 9]: 500 nM; IC50 ([1]; read-out: IC50 ± SD, MCF7, MCF7, MTT, 48 h, n = 3): 510 ± 20 nM; S-phase cell population (%DIP S) (MCF-7 cells [2]): 36.02%; IC50 (PIM-1 kinase): 14.3 ± 0.6 nM; % of kinase inhibition, PIM-1 kinase (PIM-1 kinase): 97.5 ± 1.3%; autophagic cell death (MCF-7 cells [3]): 87.6 × 10^3 cells; inhibition at 100 µM (liver HepG2 cancer cells; Homo sapiens, HepG2, 48 h): 85.1 ± 2.1%; IC50 (liver HepG2 cancer cells; [7]): 6600 nM; IC50 (liver HepG2 cancer cells; [8]): 5270 ± 200 nM; IC50 (MCF-10A normal cells): 52800 ± 2100 nM; wound closure (MCF-7 cells [4]; MCF-7, after 48 h of treatment, control 95.6%): 71.8%; average L of migration (MCF-7 cells [4]; MCF-7, time 72 h): 0.32 mm; % closure (MCF-7 cells [4]; MCF-7, time 72 h, Cont.MCF-7 95.55): 71.85%; migrated cell area (MCF-7 cells [4]; MCF-7, time 72 h, total area 0.225): 0.161; tumor weight [5]: 72.8 mg and 72.8 ± 1.74 mg; tumor volume [5]: 159.2 mm^3 and 159.2 ± 10.1 mm^3; tumor inhibition ratio (TIR %) ([5]; n = 6, TIR % = C – T/C × 100): 42.1% and 42.1 ± 1.0%; early apoptosis (MCF-7 cells [6]): 23.18%; increase of apoptosis versus untreated control (MCF-7 cells [6]): 52.2 fold; late apoptosis (MCF-7 cells [6]): 10.25%; total apoptosis (MCF-7 cells [6]; untreated control 0.64%): 33.43%

What does the source list for `Cc1cc(C)c(C#N)c(OCc2n[nH]c(=S)o2)n1` [Compound 2, 4,6-Dimethyl-2-((5-thioxo-4,5-dihydro-1,3,4-oxadiazol-2-yl)methoxy)nicotinonitrile]?
inhibition at 100 µM ([1]; Homo sapiens, MCF7, 48 h): 41.9 ± 1.9%; inhibition at 100 µM (liver HepG2 cancer cells; Homo sapiens, HepG2, 48 h): 43.5 ± 1.8%

Which IC50 (MCF-7) does the source give for `CS(=O)(=O)CCNCc1ccc(-c2ccc3ncnc(Nc4ccc(OCc5cccc(F)c5)c(Cl)c4)c3c2)o1` [lapatinib] here?
Its IC50 is 4690 nM.

With `COc1cccc2c1C(=O)c1c(O)c3c(c(O)c1C2=O)C[C@@](O)(C(=O)CO)C[C@@H]3O[C@H]1C[C@H](N)[C@H](O)[C@H](C)O1` [doxorubicin, reference compound] as the molecule, how does the inhibition at 100 µM ([1]; Homo sapiens, MCF7, 48 h) read?
The inhibition at 100 µM was 90.2 ± 2.1%.

And the IC50 [1, 9]?
Its IC50 is 2140 ± 100 nM.

What about the inhibition at 100 µM (liver HepG2 cancer cells; Homo sapiens, HepG2, 48 h) of the same molecule?
Its inhibition at 100 µM is 79.1 ± 2.3%.

What about the IC50 (liver HepG2 cancer cells; [7]) of the same molecule?
Its IC50 is 2480 ± 100 nM.

What about the IC50 (MCF-10A normal cells) of the same molecule?
Its IC50 is 15800 ± 630 nM.

What about the tumor weight [5] of the same molecule?
The tumor weight was 63.4 mg.

And the tumor volume [5]?
Its tumor volume is 112.3 mm^3.

Which inhibition at 100 µM ([1]; Homo sapiens, MCF7, 48 h) does the source give for `COC(=O)CNC(=O)COc1nc(C)cc(C)c1C#N` [Compound 11, Methyl (2-((3-Cyano-4,6-dimethylpyridin-2-yl)oxy)acetyl)glycinate] here?
Its inhibition at 100 µM is 78.6 ± 2.3%.

What about the IC50 [1, 9] of the same molecule?
The IC50 was 730 ± 40 nM.

And the IC50 (PIM-1 kinase)?
Its IC50 is 42.3 ± 1.1 nM.

And the “% of kinase inhibition, PIM-1 kinase” value (PIM-1 kinase)?
Its value is 90.1 ± 2.7%.

And the inhibition at 100 µM (liver HepG2 cancer cells; Homo sapiens, HepG2, 48 h)?
The inhibition at 100 µM was 68.8 ± 1.6%.
